{"source": "ChEMBL document CHEMBL1143933", "about": "“Synthesis, dopaminergic profile, and molecular dynamics calculations of N-aralkyl substituted 2-aminoindans” (Bioorg Med Chem, 2008)", "format_in_all_cases": "functional, organism-based", "key": {"Rattus norvegicus [1]": {"test_system": "Rattus norvegicus", "experiment": "Natriuretic effect in icv dosed Sprague-Dawley rat assessed as increase in sodium excretion after 6 hrs", "how_it_was_run": "(§1)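 Adult male Sprague-Dawley rats (220–280 g) fitted with a cannula in the left lateral cerebroventricle under pentobarbital (40 mg/kg, ip), then allowed at least 3 days of recovery. Single ICV injection of 50 µg/10 µl, or vehicle NaCl 0.9%. Oral water load of 20 ml/kg, then individual metabolic cages. Urine collected at 3 and 6 h, with the bladder emptied at 6 h. Sodium measured by flame photometry. N = 6–8 per group; two-way ANOVA with Newman–Keuls.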"}, "Rattus norvegicus [2]": {"test_system": "Rattus norvegicus", "experiment": "Diuretic effect in icv dosed Sprague-Dawley rat assessed as increase in urine volume after 6 hrs", "how_it_was_run": "as §1"}, "Rattus norvegicus [3]": {"test_system": "Rattus norvegicus", "experiment": "Induction of stereotyped behavior in icv dosed Sprague-Dawley rat", "how_it_was_run": "(§2)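 Cannula placed in the right lateral ventricle under pentobarbital (40 mg/kg, ip) at 0.40 mm bregma, 1.1 mm lateral, 2.2 mm ventral. After 3 days, compound (0.6 or 6.0 µg/5 µl, or 50 µg/5 µl) or 0.9% NaCl infused at 0.5 µl/min. Starting 5 min later, behavior observed for 45 min in Plexiglas chambers. Gnawing recorded by computer at 4.5 min intervals. Four rats per measurement; ANOVA with Duncan's test.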"}, "Rattus norvegicus [4]": {"test_system": "Rattus norvegicus", "experiment": "Reduction of apomorphine-induced stereotyped behavior in Sprague-Dawley rat at 6 ug/ul, icv", "how_it_was_run": "(§3)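 Rats cannulated in the right lateral ventricle. ICV infusion of 0.6 or 6.0 µg/5 µl, or 0.9% NaCl, at 0.5 µl/min. Apomorphine HCl (1 mg/kg) given 1 min before observation began. Stereotyped gnawing recorded by computer at 4.5 min intervals for 45 min. Four rats per measurement; means ± SEM; ANOVA with Duncan's multiple range test.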"}, "Rattus norvegicus [5]": {"test_system": "Rattus norvegicus", "experiment": "Reduction of apomorphine-induced stereotyped behavior in Sprague-Dawley rat at 0.6 ug/ul, icv", "how_it_was_run": "as §3"}, "Rattus norvegicus [6]": {"test_system": "Rattus norvegicus", "experiment": "Induction of stereotyped behavior in Sprague-Dawley rat at 6 ug/ul, icv", "how_it_was_run": "as §2"}, "Rattus norvegicus [7]": {"test_system": "Rattus norvegicus", "experiment": "Inhibition of dopamine-induced natriuresis in icv dosed Sprague-Dawley rat", "how_it_was_run": "(§4)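 Male Sprague-Dawley rats (220–280 g) with a left lateral ventricle cannula. ICV pretreatment of 50 µg/5 µl, or vehicle 5 µl, given 15 min before ICV dopamine (100 µg/5 µl) or saline, then oral water 20 ml/kg. Urine volume and sodium (flame photometry) measured over 3 h and 6 h collections. N = 6–8; two-way ANOVA with Newman–Keuls.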"}, "Rattus norvegicus [8]": {"test_system": "Rattus norvegicus", "experiment": "Induction of stereotyped behavior in Sprague-Dawley rat at 0.6 ug/ul, icv", "how_it_was_run": "as §2"}, "Rattus norvegicus [9]": {"test_system": "Rattus norvegicus", "experiment": "Natriuretic effect in icv dosed Sprague-Dawley rat assessed as increase in sodium excretion after 3 hrs", "how_it_was_run": "as §1"}, "Rattus norvegicus [10]": {"test_system": "Rattus norvegicus", "experiment": "Inhibition of dopamine-induced diuresis in icv dosed Sprague-Dawley rat", "how_it_was_run": "as §4"}}, "note": "Active and inactive are the calls of the source. No cut-off for these calls is given here."}
{"smiles": "CCC(C)NC1Cc2ccc(O)c(O)c2C1", "note": "(configuration not stated)", "values": [{"measurement": "Activity", "setting": "Rattus norvegicus [1]", "value": "Active"}, {"measurement": "Activity", "setting": "Rattus norvegicus [2]", "value": "Active"}, {"measurement": "Activity", "setting": "Rattus norvegicus [3]", "value": "Active"}]}
{"smiles": "CC(Cc1ccc(O)c(O)c1)NC1Cc2ccc(O)c(O)c2C1", "note": "(configuration not stated)", "values": [{"measurement": "Activity", "setting": "Rattus norvegicus [1]", "value": "inactive"}, {"measurement": "Activity", "setting": "Rattus norvegicus [4]", "value": "Active"}, {"measurement": "Activity", "setting": "Rattus norvegicus [5]", "value": "Active"}, {"measurement": "Activity", "setting": "Rattus norvegicus [6]", "value": "inactive"}, {"measurement": "Activity", "setting": "Rattus norvegicus [7]", "value": "Active"}, {"measurement": "Activity", "setting": "Rattus norvegicus [8]", "value": "inactive"}, {"measurement": "Activity", "setting": "Rattus norvegicus [9]", "value": "inactive"}, {"measurement": "Activity", "setting": "Rattus norvegicus [2]", "value": "inactive"}, {"measurement": "Activity", "setting": "Rattus norvegicus [10]", "value": "Active"}]}
